Test results reported in ChEMBL document CHEMBL5724801, “EUbOPEN Chemogenomics Library - Multiplex” (2024).
Several values for one entry are separate records, joined by “and”; a condition that tells them apart may be missing. Equal values may be shown once.

Test system: U2OS
Test: Multiplex assay against U2OS
Format: toxicity, cell-based
Details: human
Outline: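 Per cents of healthy-nucleus cells form the tubulin, mitochondrial-mass and membrane-permeability phenotype values. Live cells were stained at seeding with Hoechst33342, BioTracker Green Microtubule Cytoskeleton Dye, MitoTracker Red and Annexin V Alexa Fluor 680. After compound addition they were imaged on a CQ1 microscope at 37°C and 5% CO2, and CellPathfinder machine-learning gating split them into Hoechst high-intensity objects or normal cells, normal cells into healthy, pyknosed or fragmented nuclei, and pyknosed cells into mitotic or apoptotic.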

[1] = 12 h, 1 µM, compound concentration 1 uM
[2] = 12 h, 10 µM, compound concentration 10 uM
[3] = 24 h, 1 µM, compound concentration 1 uM
[4] = 24 h, 10 µM, compound concentration 10 uM
[5] = 48 h, 1 µM, compound concentration 1 uM
[6] = 48 h, 10 µM, compound concentration 10 uM

With `CC(N)C1CCC(C(=O)Nc2ccncc2)CC1` (centres undefined) the “Population Apoptotic (%)” value [1] was 33.33% and 18.75%, the “Population Fragmented Nuclei (%)” value [1] was 1.02% and 1.57% and the “Population Healthy Nuclei (%)” value [1] was 90.39% and 81.68%. The “Population Hoechst High Intensity Objects (%)” value [1] was 0%, the “Population Membrane Permeable-Phenotype (%)” value [1] was 0.68% and 1.28% and the “Population Mitochondria Different-Phenotype (%)” value [1] was 0.68% and 3.21%. The “Population Mitotic Cells (%)” value [1] was 66.67% and 81.25%, the “Population Normal (%)” value [1] was 100% and the “Population Pyknosed Nuclei (%)” value [1] was 8.59% and 16.75%. The “Population Tubulin-Different-Phenotype (%)” value [1] was 0.23% and 0.64%, the “Total Cell Count” value [1] was 489 and 191 and the “Population Apoptotic (%)” value [2] was 31.03% and 27.78%. For the same compound, the “Population Fragmented Nuclei (%)” value [2] was 0.73% and 1.2%, the “Population Healthy Nuclei (%)” value [2] was 92.2% and 87.95% and the “Population Hoechst High Intensity Objects (%)” value [2] was 0%. The “Population Membrane Permeable-Phenotype (%)” value [2] was 1.32% and 1.37%, the “Population Mitochondria Different-Phenotype (%)” value [2] was 0% and 11.64% and the “Population Mitotic Cells (%)” value [2] was 68.97% and 72.22%. For the same compound, the “Population Normal (%)” value [2] was 100%, the “Population Pyknosed Nuclei (%)” value [2] was 7.07% and 10.84% and the “Population Tubulin-Different-Phenotype (%)” value [2] was 0.79% and 0.68%. The “Total Cell Count” value [2] was 410 and 166, the “Population Apoptotic (%)” value [3] was 41.18% and 41.67% and the “Population Fragmented Nuclei (%)” value [3] was 2.2% and 3.47%. The “Population Healthy Nuclei (%)” value [3] was 90.32% and 87.26%, the “Population Hoechst High Intensity Objects (%)” value [3] was 0% and the “Population Membrane Permeable-Phenotype (%)” value [3] was 0.65% and 1.33%. The “Population Mitochondria Different-Phenotype (%)” value [3] was 0.16% and 3.1%, the “Population Mitotic Cells (%)” value [3] was 58.82% and 58.33% and the “Population Normal (%)” value [3] was 100%. The “Population Pyknosed Nuclei (%)” value [3] was 7.48% and 9.27%, the “Population Tubulin-Different-Phenotype (%)” value [3] was 0.81% and 0.88% and the “Total Cell Count” value [3] was 682 and 259. For the same compound, the “Population Apoptotic (%)” value [4] was 32.08% and 28.57%, the “Population Fragmented Nuclei (%)” value [4] was 1.38% and 0% and the “Population Healthy Nuclei (%)” value [4] was 89.48% and 85.29%. The “Population Hoechst High Intensity Objects (%)” value [4] was 0%, the “Population Membrane Permeable-Phenotype (%)” value [4] was 0.19% and 1.48% and the “Population Mitochondria Different-Phenotype (%)” value [4] was 0.19% and 6.9%. For the same compound, the “Population Mitotic Cells (%)” value [4] was 67.92% and 71.43%, the “Population Normal (%)” value [4] was 100% and the “Population Pyknosed Nuclei (%)” value [4] was 9.14% and 14.71%. For the same compound, the “Population Tubulin-Different-Phenotype (%)” value [4] was 0.19% and 0.49%, the “Total Cell Count” value [4] was 580 and 238 and the “Population Apoptotic (%)” value [5] was 48.51% and 53.33%. For the same compound, the “Population Fragmented Nuclei (%)” value [5] was 2.96% and 2.17%, the “Population Healthy Nuclei (%)” value [5] was 89.37% and 88.07% and the “Population Hoechst High Intensity Objects (%)” value [5] was 0%. The “Population Membrane Permeable-Phenotype (%)” value [5] was 1.02% and 1.48%, the “Population Mitochondria Different-Phenotype (%)” value [5] was 0.08% and 2.46% and the “Population Mitotic Cells (%)” value [5] was 51.49% and 46.67%. For the same compound, the “Population Normal (%)” value [5] was 100%, the “Population Pyknosed Nuclei (%)” value [5] was 7.67% and 9.76% and the “Population Tubulin-Different-Phenotype (%)” value [5] was 0.51% and 0.25%. For the same compound, the “Total Cell Count” value [5] was 1317 and 461, the “Population Apoptotic (%)” value [6] was 45.33% and 46.15% and the “Population Fragmented Nuclei (%)” value [6] was 3.3% and 1%. For the same compound, the “Population Healthy Nuclei (%)” value [6] was 89.84% and 86%, the “Population Hoechst High Intensity Objects (%)” value [6] was 0.18% and 0% and the “Population Membrane Permeable-Phenotype (%)” value [6] was 0.82% and 1.45%. The “Population Mitochondria Different-Phenotype (%)” value [6] was 0.1% and 4.94%, the “Population Mitotic Cells (%)” value [6] was 54.67% and 53.85% and the “Population Normal (%)” value [6] was 99.82% and 100%. The “Population Pyknosed Nuclei (%)” value [6] was 6.87% and 13%, the “Population Tubulin-Different-Phenotype (%)” value [6] was 0.1% and 0.29% and the “Total Cell Count” value [6] was 1094 and 400.

For `Cc1nc2ccc(Oc3ccc(F)cc3)cc2c(=O)n1C[C@H]1CCCN(C(C)C)C1.Cl`, the “Population Apoptotic (%)” value [1] was 83% and 60%, the “Population Fragmented Nuclei (%)” value [1] was 25% and 14% and the “Population Healthy Nuclei (%)” value [1] was 64% and 81%. For the same compound, the “Population Hoechst High Intensity Objects (%)” value [1] was 3% and 1%, the “Population Membrane Permeable-Phenotype (%)” value [1] was 9% and 17% and the “Population Mitochondria Different-Phenotype (%)” value [1] was 3% and 7%. The “Population Mitotic Cells (%)” value [1] was 16% and 40%, the “Population Normal (%)” value [1] was 96% and 98% and the “Population Pyknosed Nuclei (%)” value [1] was 10% and 4%. The “Population Tubulin-Different-Phenotype (%)” value [1] was 7% and 9%, the “Total Cell Count” value [1] was 244 and 125 and the “Population Apoptotic (%)” value [2] was 65% and 78%. For the same compound, the “Population Fragmented Nuclei (%)” value [2] was 25% and 24%, the “Population Healthy Nuclei (%)” value [2] was 59% and 58% and the “Population Hoechst High Intensity Objects (%)” value [2] was 3% and 4%. The “Population Membrane Permeable-Phenotype (%)” value [2] was 58% and 25%, the “Population Mitochondria Different-Phenotype (%)” value [2] was 61% and 75% and the “Population Mitotic Cells (%)” value [2] was 35% and 21%. For the same compound, the “Population Normal (%)” value [2] was 96% and 95%, the “Population Pyknosed Nuclei (%)” value [2] was 15% and 17% and the “Population Tubulin-Different-Phenotype (%)” value [2] was 63% and 47%. For the same compound, the “Population Apoptotic (%)” value [3] was 78% and 80%, the “Population Fragmented Nuclei (%)” value [3] was 23% and 21% and the “Population Healthy Nuclei (%)” value [3] was 65% and 71%. For the same compound, the “Population Hoechst High Intensity Objects (%)” value [3] was 4% and 2%, the “Population Membrane Permeable-Phenotype (%)” value [3] was 7% and 11% and the “Population Mitochondria Different-Phenotype (%)” value [3] was 5% and 9%. For the same compound, the “Population Mitotic Cells (%)” value [3] was 21% and 20%, the “Population Normal (%)” value [3] was 95% and 97% and the “Population Pyknosed Nuclei (%)” value [3] was 10% and 6%. The “Population Tubulin-Different-Phenotype (%)” value [3] was 4% and 8%, the “Total Cell Count” value [3] was 276 and 146 and the “Population Apoptotic (%)” value [4] was 77% and 76%. The “Population Fragmented Nuclei (%)” value [4] was 25% and 22%, the “Population Healthy Nuclei (%)” value [4] was 57% and 52% and the “Population Hoechst High Intensity Objects (%)” value [4] was 4% and 6%. The “Population Membrane Permeable-Phenotype (%)” value [4] was 37% and 22%, the “Population Mitochondria Different-Phenotype (%)” value [4] was 63% and 62% and the “Population Mitotic Cells (%)” value [4] was 22% and 23%. The “Population Normal (%)” value [4] was 95% and 93%, the “Population Pyknosed Nuclei (%)” value [4] was 16% and 24% and the “Population Tubulin-Different-Phenotype (%)” value [4] was 47% and 40%. For the same compound, the “Population Apoptotic (%)” value [5] was 84% and 93%, the “Population Fragmented Nuclei (%)” value [5] was 19% and the “Population Healthy Nuclei (%)” value [5] was 69% and 72%. The “Population Hoechst High Intensity Objects (%)” value [5] was 1% and 0%, the “Population Membrane Permeable-Phenotype (%)” value [5] was 7% and the “Population Mitochondria Different-Phenotype (%)” value [5] was 5%. The “Population Mitotic Cells (%)” value [5] was 15% and 6%, the “Population Normal (%)” value [5] was 98% and 99% and the “Population Pyknosed Nuclei (%)” value [5] was 10% and 7%. For the same compound, the “Population Tubulin-Different-Phenotype (%)” value [5] was 4% and 6%, the “Total Cell Count” value [5] was 371 and 213 and the “Population Apoptotic (%)” value [6] was 77% and 88%. For the same compound, the “Population Fragmented Nuclei (%)” value [6] was 29%, the “Population Healthy Nuclei (%)” value [6] was 54% and 51% and the “Population Hoechst High Intensity Objects (%)” value [6] was 5% and 8%. For the same compound, the “Population Membrane Permeable-Phenotype (%)” value [6] was 29% and 27%, the “Population Mitochondria Different-Phenotype (%)” value [6] was 36% and 41% and the “Population Mitotic Cells (%)” value [6] was 22% and 11%. For the same compound, the “Population Normal (%)” value [6] was 94% and 91%, the “Population Pyknosed Nuclei (%)” value [6] was 16% and 19% and the “Population Tubulin-Different-Phenotype (%)” value [6] was 23% and 35%.
